Experimental data of several laboratories.
Target: Mitogen-activated protein kinase 9 (MAPK9, Homo sapiens, UniProt P45984)

Compound	assay	setting	measurement	result
Cn1cc(-c2cccc(N3CCc4c(sc5c4CC(C)(C)C5)C3=O)c2CO)cc(Nc2ccncn2)c1=O	enzyme activity, inhibitor	1 µM	inhibition	12%
COc1ncccc1-c1cnn2ccc(N3CCN(C(=O)OC(C)C)CC3)nc12	binding, competition with immobilised ligand	1 µM	remaining binding	100%
O=c1[nH]c2ccccc2n1C1CCN(Cc2ccc(-c3[nH]c4cc5ncnc5cc4nc3-c3ccccc3)cc2)CC1	cell-free assay	0.5 µM	remaining signal	91.9%
Cn1cncc1[C@@](O)(COc1ccc(C#N)cc1-c1ccc(OC(F)(F)F)cc1)c1ccc(C#N)cc1	cell-free assay, competition with immobilised ligand	1 µM	remaining binding	92%
CC(C)(C)c1cc(C=C(C#N)C#N)cc(Br)c1O	enzyme activity, inhibitor	0.5 µM	remaining activity	103%
Nc1ncc(-c2nc(N3CCOCC3)nc(N3CCOCC3)n2)c(C(F)F)n1	binding, competition with immobilised ligand	10 µM	remaining binding	83%
Cn1cc(-c2cc(F)cc(N3CCn4c(cc5c4CCCC5)C3=O)c2CO)cc(Nc2ccc(N3CCN(C4COC4)CC3)cn2)c1=O	enzyme activity, inhibitor	0.1 µM	inhibition	1%
Cc1nn(C)cc1-c1nc2c(N3CCN(Cc4ccc(Cl)cc4)CC3)c(Cl)cnc2[nH]1	binding, competition with immobilised ligand	1 µM	remaining binding	100%
